Experimental data taken from ChEMBL document CHEMBL1147654, “Synthesis and pharmacological evaluation of novel 9- and 10-substituted cytisine derivatives. Nicotinic ligands of enhanced subtype selectivity” (J Med Chem, 2006).
pKi: −log10 of the molar value.

Key:
[1] = target: T1, Neuronal acetylcholine receptor; alpha2/beta2 (Rattus norvegicus, UniProt P12389+P12390); assay: Displacement of [3H]epibatidine from rat alpha2beta2 nACHR expressed in human HEK293 cells at 10 uM; format: cell-based
[2] = target: Neuronal acetylcholine receptor; alpha3/beta2 (Rattus norvegicus, UniProt P04757+P12390); assay: Displacement of [3H]epibatidine from rat alpha-3-beta-2 nACHR expressed in human HEK293 cells at 10 uM; format: cell-based
Sequence of Neuronal acetylcholine receptor; alpha3/beta2 (P04757 whole entry): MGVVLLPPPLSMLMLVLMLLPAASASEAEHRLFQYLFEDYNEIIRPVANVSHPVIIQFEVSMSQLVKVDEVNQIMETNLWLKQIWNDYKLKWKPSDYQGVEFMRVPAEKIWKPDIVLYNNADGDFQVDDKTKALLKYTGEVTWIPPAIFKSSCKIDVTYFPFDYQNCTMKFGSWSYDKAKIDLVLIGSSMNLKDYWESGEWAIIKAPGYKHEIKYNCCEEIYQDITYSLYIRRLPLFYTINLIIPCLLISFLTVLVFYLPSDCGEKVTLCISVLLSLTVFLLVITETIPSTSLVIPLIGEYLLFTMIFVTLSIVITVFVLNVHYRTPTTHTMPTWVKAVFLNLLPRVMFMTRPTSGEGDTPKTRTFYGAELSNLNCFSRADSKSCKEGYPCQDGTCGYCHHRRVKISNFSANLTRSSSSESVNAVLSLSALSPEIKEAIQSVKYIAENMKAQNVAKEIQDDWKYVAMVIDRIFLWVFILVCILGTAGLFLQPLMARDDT
Sequence of Neuronal acetylcholine receptor; alpha3/beta2 (P12390 whole entry): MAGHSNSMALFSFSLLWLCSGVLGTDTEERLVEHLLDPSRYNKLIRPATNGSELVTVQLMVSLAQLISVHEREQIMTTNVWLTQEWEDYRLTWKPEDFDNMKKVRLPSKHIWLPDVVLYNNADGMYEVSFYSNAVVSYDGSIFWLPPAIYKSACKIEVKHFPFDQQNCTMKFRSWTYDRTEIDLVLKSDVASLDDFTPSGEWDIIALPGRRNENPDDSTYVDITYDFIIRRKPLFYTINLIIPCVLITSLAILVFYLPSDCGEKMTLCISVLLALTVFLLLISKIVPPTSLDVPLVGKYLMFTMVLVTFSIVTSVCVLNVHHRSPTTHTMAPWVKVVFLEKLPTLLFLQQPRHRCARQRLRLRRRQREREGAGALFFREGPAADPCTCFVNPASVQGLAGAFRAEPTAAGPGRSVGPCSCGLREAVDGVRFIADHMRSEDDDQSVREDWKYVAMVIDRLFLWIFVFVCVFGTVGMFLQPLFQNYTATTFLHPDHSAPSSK

[3] = target: T2, Neuronal acetylcholine receptor; alpha4/beta4 (Rattus norvegicus, UniProt P09483+P12392); assay: Displacement of [3H]epibatidine from rat alpha-4-beta-4 nACHR expressed in human HEK293 cells at 10 uM; format: cell-based
T2 sequence (P09483 whole entry): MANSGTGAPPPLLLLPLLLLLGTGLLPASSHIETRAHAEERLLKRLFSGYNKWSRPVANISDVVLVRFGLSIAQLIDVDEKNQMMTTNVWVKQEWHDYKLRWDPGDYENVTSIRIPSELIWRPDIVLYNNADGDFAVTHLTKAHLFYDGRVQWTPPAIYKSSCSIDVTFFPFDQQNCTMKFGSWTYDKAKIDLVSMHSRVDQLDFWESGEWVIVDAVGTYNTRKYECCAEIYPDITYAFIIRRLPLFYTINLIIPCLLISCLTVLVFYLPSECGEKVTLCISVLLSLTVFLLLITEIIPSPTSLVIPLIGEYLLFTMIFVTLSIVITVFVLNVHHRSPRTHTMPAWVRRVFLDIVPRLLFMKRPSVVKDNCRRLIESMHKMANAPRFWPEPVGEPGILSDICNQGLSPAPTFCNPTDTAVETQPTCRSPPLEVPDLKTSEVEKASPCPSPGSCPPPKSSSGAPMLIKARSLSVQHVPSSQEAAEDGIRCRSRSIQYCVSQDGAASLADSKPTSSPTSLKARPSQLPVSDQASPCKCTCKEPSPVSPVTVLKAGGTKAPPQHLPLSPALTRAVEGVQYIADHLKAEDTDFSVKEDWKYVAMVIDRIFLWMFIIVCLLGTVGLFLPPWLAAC
T2 sequence (P12392 whole entry): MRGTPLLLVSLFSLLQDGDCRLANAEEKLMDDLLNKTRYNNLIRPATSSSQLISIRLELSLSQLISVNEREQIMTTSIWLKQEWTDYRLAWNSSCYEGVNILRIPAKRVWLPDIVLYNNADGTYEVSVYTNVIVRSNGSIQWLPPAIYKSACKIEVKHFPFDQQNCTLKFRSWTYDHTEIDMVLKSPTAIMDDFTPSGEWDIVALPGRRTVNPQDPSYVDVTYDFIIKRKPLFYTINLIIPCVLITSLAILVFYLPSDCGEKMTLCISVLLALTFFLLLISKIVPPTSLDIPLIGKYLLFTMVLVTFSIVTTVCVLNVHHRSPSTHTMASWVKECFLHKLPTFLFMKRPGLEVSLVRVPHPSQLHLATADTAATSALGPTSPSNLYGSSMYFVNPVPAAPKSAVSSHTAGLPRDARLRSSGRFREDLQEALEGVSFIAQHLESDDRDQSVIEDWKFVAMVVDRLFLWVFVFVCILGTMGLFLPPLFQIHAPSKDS

[4] = target: T3, Neuronal acetylcholine receptor; alpha3/beta4 (Rattus norvegicus, UniProt P04757+P12392); assay: Displacement of [3H]epibatidine from rat alpha-3-beta-4 nACHR expressed in human HEK293 cells at 10 uM; format: cell-based
T3 sequence (P04757 whole entry): as the sequence (P04757 whole entry) above
T3 sequence (P12392 whole entry): as the sequence (P12392 whole entry) above

[5] = target: T4, Neuronal acetylcholine receptor; alpha4/beta2 (Rattus norvegicus, UniProt P09483+P12390); assay: Displacement of [3H]epibatidine from rat alpha-4-beta-2 nACHR expressed in human HEK293 cells at 10 uM; format: cell-based
T4 sequence (P09483 whole entry): as the sequence (P09483 whole entry) above
T4 sequence (P12390 whole entry): as the sequence (P12390 whole entry) above

[6] = target: T5, Neuronal acetylcholine receptor; alpha2/beta4 (Rattus norvegicus, UniProt P12389+P12392); assay: Displacement of [3H]epibatidine from rat alpha-2-beta-4 nACHR expressed in human HEK293 cells at 10 uM; format: cell-based
T5 sequence (P12389 whole entry): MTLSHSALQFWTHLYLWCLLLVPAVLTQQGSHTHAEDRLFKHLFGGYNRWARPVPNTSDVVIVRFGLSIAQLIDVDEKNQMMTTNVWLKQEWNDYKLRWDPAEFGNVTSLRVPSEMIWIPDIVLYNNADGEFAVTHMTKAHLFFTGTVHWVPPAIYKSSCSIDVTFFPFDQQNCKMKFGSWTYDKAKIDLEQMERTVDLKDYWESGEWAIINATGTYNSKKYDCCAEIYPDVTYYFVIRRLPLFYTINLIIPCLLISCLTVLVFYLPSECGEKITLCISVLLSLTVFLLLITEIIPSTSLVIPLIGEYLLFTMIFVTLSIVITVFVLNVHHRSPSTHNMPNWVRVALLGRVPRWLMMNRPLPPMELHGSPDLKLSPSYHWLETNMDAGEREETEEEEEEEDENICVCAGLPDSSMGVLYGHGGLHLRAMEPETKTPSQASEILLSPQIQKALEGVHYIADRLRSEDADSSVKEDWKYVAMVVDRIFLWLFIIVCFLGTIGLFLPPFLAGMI
T5 sequence (P12392 whole entry): as the sequence (P12392 whole entry) above

[7] = Displacement of [3H]epibatidine from rat […] nACHR expressed in human HEK293 cells at 10 uM; format: cell-based
[8] = target: Neuronal acetylcholine receptor; alpha3/beta4 (Rattus norvegicus) (UniProt P04757+P12392); assay: Efficacy at rat alpha3beta4 nACHR expressed in human HEK293 cells by rubidium efflux assay relative to nicotine; format: functional, cell-based
Procedure, shortened: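 Agonist-stimulated 86Rb+ efflux in KXα3β4R2 cells stably expressing rat α3β4 nAChRs. Mean ± standard error of three independent experiments, each in quadruplicate.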

[9] = target: T6, Neuronal acetylcholine receptor; alpha4/beta2 (Rattus norvegicus) (UniProt P09483+P12390); assay: Efficacy at rat alpha4beta2 nACHR by rubidium efflux assay; format: functional
[10] = Selectivity for rat alpha-4-beta-2 nACHR over alpha3beta4 nACHR expressed in human HEK293 cells; format: cell-based
Procedure, shortened: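 Ki ratio (α3β4/α4β2), taken from competition binding Ki values measured on membrane homogenates of stably transfected cells expressing the respective nAChR subtypes.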

[11] = target: T4, Neuronal acetylcholine receptor; alpha4/beta2; assay: Displacement of [3H]epibatidine from rat forebrain alpha4beta2 nACHR
Procedure, shortened: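 Competition binding was run on rat forebrain membrane homogenates.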

[12] = target: T6, Neuronal acetylcholine receptor; alpha4/beta2 (Rattus norvegicus); assay: Inhibition of nicotine-stimulated response at rat alpha-4-beta-2 nACHR at 100 uM; format: functional
[13] = target: T2, Neuronal acetylcholine receptor; alpha4/beta4; assay: Displacement of [3H]epibatidine from rat alpha-4-beta-4 nACHR expressed in human HEK293 cells; format: cell-based
Procedure, shortened: (§1)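 Competition binding in membrane homogenates of stably transfected cells expressing each nAChR subtype, with Ki values derived from displacement.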

[14] = target: T3, Neuronal acetylcholine receptor; alpha3/beta4; assay: Displacement of [3H]epibatidine from rat alpha3beta4 nACHR expressed in human HEK293 cells; format: cell-based; procedure, shortened: as §1
[15] = target: T1, Neuronal acetylcholine receptor; alpha2/beta2; assay: Displacement of [3H]epibatidine from rat alpha-2-beta-2 nACHR expressed in human HEK293 cells; format: cell-based; procedure, shortened: as §1
[16] = target: T5, Neuronal acetylcholine receptor; alpha2/beta4; assay: Displacement of [3H]epibatidine from rat alpha-2-beta-4 nACHR expressed in human HEK293 cells; format: cell-based; procedure, shortened: as §1

T1 sequence (P12389 whole entry): as the sequence (P12389 whole entry) above
T1 sequence (P12390 whole entry): as the sequence (P12390 whole entry) above

Structure (SMILES)	pKi [2]	pKi [3]	pKi [4]	pKi [5]	pKi [6]	pKi [7]	Ratio [10]	further results
O=c1ccccn1CC1CCN(Cc2ccccc2)CC1	5.14	5.35	3.21	5.89	3.36	3.33		pKi [1]: 4.59
CN1CCC[C@H]1c1cccnc1								Emax [8]: 100%; Emax [9]: 100%
CN1CCCC(Cn2ccccc2=O)C1 (centres undefined)	5.22	5.59	3.80	6.01	3.74	4.12		pKi [1]: 4.72
O=c1c(-c2ccc(F)cc2)ccc2n1CC1CNCC2C1 (single isomer, unassigned)							157	
CCC(=O)[C@H]1C2CNCC(C2)c2cccc(=O)n21 (single isomer, unassigned)							18	
Cc1cc2n(c(=O)c1)CC1CNCC2C1 (racemic)							3530	pKi [11]: 7.70; inhibition [12]: > 50%
O=c1cc(CO)cc2n1CC1CNCC2C1 (racemic)							909	pKi [11]: 7.42; inhibition [12]: > 50%
O=c1ccccn1CC1CCCN(Cc2ccccc2)C1 (centres undefined)	5.37	5.85	4.08	6.27	4.04	4.27		pKi [1]: 4.00
COC(=O)[C@H]1C2CNCC(C2)c2cccc(=O)n21 (single isomer, unassigned)							13	
CCCCc1ccc(-c2ccc3n(c2=O)CC2CNCC3C2)cc1 (single isomer, unassigned)							17	
Cc1ccc(-c2ccc3n(c2=O)CC2CNCC3C2)s1 (single isomer, unassigned)							59	
O=c1ccccn1CC1CCNCC1	4.92	5.27	3.12	5.80	4.10	4.06		
C=Cc1ccc2n(c1=O)CC1CNCC2C1 (single isomer, unassigned)								Emax [9]: 22%
O=c1cccc2n1C[C@@H]1CNC[C@H]2C1 [CYTISINICLINE]							144	pKi [13]: 8.68; pKi [14]: 6.66; pKi [15]: 8.97; pKi [11]: 8.72; pKi [16]: 8.27
O=c1ccccn1CC1CCCNC1 (centres undefined)	4.73	5.26	3.27	5.75	3.80	3.60		pKi [1]: 5.33
